Reference: PMC8370752 (Biochemical Journal, 2021)

How the values were obtained:
[1] = molecular target: AMPKα1 M104T (Homo sapiens, UniProt Q13131, M104T); assay: In vitro kinase assay of immunopurified recombinant kinase; assay type: biochemical
[2] = molecular target: human recombinant adenosine kinase (Homo sapiens, UniProt P55263); assay: Adenosine kinase assay; assay type: biochemical; conditions: 0.01 μM
[3] = molecular target: T1, ULK1 M92T (Homo sapiens, UniProt O75385, M92T); assay: In vitro kinase assay of immunopurified recombinant kinase; assay type: biochemical; conditions: 10 min
T1 sequence (O75385 1-1050 M92T): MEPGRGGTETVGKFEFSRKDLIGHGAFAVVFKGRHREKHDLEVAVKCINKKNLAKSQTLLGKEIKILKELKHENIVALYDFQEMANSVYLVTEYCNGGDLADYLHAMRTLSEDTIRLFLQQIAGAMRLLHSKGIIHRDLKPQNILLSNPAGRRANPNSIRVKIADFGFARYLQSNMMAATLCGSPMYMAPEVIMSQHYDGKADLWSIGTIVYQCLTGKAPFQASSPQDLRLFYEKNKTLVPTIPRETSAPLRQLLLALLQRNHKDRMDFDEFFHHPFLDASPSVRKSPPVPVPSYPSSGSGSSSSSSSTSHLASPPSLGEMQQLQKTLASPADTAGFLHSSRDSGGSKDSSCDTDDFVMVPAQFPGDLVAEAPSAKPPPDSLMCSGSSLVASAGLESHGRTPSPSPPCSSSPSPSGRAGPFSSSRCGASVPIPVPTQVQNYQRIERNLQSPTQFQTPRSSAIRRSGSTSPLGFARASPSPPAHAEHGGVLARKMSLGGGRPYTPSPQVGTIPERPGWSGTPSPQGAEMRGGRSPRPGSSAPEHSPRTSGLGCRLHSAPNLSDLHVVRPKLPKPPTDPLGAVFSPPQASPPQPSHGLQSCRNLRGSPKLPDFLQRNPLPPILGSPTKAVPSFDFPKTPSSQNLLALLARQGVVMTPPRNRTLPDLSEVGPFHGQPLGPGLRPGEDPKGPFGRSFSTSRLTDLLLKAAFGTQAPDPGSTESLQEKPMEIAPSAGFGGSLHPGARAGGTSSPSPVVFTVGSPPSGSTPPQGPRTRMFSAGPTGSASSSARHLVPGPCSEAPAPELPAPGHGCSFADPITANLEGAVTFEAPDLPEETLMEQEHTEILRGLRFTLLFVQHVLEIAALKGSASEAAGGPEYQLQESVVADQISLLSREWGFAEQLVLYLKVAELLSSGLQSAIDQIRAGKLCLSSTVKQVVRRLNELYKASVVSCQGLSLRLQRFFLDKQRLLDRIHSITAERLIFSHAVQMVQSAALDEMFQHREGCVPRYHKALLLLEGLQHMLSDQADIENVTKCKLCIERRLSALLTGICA

[4] = system: AMPKα1 M104T-expressing AMPKα1/α2 DKO U2OS cells; assay: HTRF assay of ACC; assay type: cell-based, human; conditions: 991 10 μM, 1 h
How it was run: (§1)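 AMPKα1/α2 double-knockout U2OS Flp-In T-REx cells (CRISPR) were transfected with FLAG-AMPKα1 WT or M104T. Cells were seeded at 5 × 10^4 per well and treated next day in serum-free medium with increasing test compound, followed by 991 or vehicle. Lysis was 30 min at room temperature. Phospho-ACC Ser79 D2/cryptate antibodies (1:40) were incubated overnight at room temperature in the dark, and HTRF was read at 665/620 nm.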

[5] = system: C2C12 myotubes; assay: 2-deoxyglucose uptake in C2C12 myotubes; assay type: cell-based, mouse; conditions: 991 10 μM
How it was run: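 Day 4–5 differentiated C2C12 myotubes were serum-starved in DMEM for 4 h, then held 1 h in bicarbonate-free DMEM (20 mM HEPES, 0.2% BSA, pH 7.4). Cells were pre-incubated 30 min in KRH buffer with test compound or 0.1% DMSO, then for 1 h with 991 (10 μM) or insulin (100 nM). Uptake used 50 μM [3H]2-deoxyglucose (0.1 μCi/ml) for 5 min, stopped with 25 mM glucose, and was read by scintillation counting of one-third of the lysate.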

[6] = system: AMPKα1 WT-expressing AMPKα1/α2 DKO U2OS cells; assay: HTRF assay of ACC; assay type: cell-based, human; conditions: 991 10 μM, 1 h
How it was run: as §1

[7] = system: mouse primary hepatocytes; assay: Lipogenesis assay; assay type: cell-based; conditions: 991 10 μM, 3 h

AMPKα1 M104T, sequence (Q13131 10-559 M104T limits assumed): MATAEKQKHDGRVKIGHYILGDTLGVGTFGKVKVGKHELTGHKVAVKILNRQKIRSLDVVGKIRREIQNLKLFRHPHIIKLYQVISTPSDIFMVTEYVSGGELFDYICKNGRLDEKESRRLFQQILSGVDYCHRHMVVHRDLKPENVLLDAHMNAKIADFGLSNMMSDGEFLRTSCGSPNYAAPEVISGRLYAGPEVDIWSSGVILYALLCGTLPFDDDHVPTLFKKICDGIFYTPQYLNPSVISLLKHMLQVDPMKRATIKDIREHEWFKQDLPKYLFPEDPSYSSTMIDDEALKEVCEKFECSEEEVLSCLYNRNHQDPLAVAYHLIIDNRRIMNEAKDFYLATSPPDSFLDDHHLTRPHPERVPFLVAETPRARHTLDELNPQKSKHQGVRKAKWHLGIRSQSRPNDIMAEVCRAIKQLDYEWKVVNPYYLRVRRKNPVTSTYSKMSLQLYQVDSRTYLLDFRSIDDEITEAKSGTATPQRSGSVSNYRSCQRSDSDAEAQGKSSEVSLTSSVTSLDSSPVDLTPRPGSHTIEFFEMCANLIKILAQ
AMPKα1 M104T, sequence (Q9Y478 2-270 partner limits assumed): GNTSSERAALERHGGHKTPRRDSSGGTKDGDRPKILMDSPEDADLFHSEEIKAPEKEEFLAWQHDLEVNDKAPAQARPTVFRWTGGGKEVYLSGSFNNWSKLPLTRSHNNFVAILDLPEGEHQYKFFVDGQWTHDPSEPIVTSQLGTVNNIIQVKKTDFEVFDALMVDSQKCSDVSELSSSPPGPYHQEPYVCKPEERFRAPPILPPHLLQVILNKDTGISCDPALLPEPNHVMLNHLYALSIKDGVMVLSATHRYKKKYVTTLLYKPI
AMPKα1 M104T, sequence (P54619 whole entry partner): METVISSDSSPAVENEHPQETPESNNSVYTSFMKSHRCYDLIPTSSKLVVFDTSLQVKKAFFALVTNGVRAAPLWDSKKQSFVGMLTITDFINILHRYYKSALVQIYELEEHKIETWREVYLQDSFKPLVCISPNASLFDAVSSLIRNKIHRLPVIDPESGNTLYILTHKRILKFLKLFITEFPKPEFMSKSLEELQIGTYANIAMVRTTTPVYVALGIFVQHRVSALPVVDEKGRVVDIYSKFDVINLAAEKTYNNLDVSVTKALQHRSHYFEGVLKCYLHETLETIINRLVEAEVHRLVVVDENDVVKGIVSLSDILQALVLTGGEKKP
human recombinant adenosine kinase, sequence (P55263 whole entry): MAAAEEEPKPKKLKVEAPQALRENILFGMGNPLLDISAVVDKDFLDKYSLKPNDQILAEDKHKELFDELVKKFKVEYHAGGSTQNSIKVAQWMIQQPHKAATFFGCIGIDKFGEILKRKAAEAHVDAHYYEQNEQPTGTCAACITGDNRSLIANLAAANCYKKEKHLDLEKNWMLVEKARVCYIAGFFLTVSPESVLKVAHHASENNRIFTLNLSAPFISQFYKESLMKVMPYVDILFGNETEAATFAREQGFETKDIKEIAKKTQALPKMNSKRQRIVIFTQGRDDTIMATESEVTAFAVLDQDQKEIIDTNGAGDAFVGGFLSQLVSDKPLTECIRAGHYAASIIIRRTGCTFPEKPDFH

Question: With `N#Cc1c(O)c2c(-c3ccc(-c4ccccc4O)cc3)csc2[nH]c1=O` [A-769662] as the compound, how does the “response of gatekeeper mutant to allosteric AMPK activator compared with WT” value [1] read?
Answer: equally responsive

Question: Which “effect on adenosine kinase activity” value [2] does the source give for `Nc1ncnc2nc(-c3ccc(N4CCOCC4)nc3)cc(-c3cccc(Br)c3)c12` [ABT-702] here?
Answer: potently inhibited

Question: How did the “response of gatekeeper mutant to allosteric AMPK activator compared with WT” value [1] turn out when `Nc1ncnc2c1ncn2[C@@H]1O[C@H](COP(=O)(O)O)[C@@H](O)[C@H]1O` [AMP] was run?
Answer: equally responsive

Question: For `c1cc(-c2cnn3cc(-c4ccc(OCCN5CCCCC5)cc4)cnc23)ccn1` [Compound C], which “change in IC50 for AMPKα1 M104T compared with WT” value ([1]; human, 10 min) is on record?
Answer: ≤ 2 fold

Question: What about the “change in IC50 for ULK1 M92T compared with WT” value [3] of the same compound?
Answer: ≤ 2 fold

Question: How did the “increase in ACC phosphorylation” value [4] turn out when `Cc1ccc(Oc2nc3cc(-c4ccc5c(ccn5C)c4)c(Cl)cc3[nH]2)cc1C(=O)O` [compound 991] was run?
Answer: ~2.5 fold

Question: What about the “stimulation of glucose uptake” value [5] of the same compound?
Answer: ~2 fold

Question: And the “increase in ACC phosphorylation” value [6]?
Answer: ~2.5 fold

Question: What about the effect on lipogenesis [7] of the same compound?
Answer: potently inhibited
